Laboratory results as given in ChEMBL document CHEMBL1268976, “Stereocontrolled facile synthesis and antimicrobial activity of oximes and oxime ethers of diversely substituted bispidines” (2010).
Converted amounts (≈) assume the structure as drawn.

Key:
Type in all cases: functional
Cryptococcus neoformans = test: Antimicrobial activity against Cryptococcus neoformans by broth microdilution method
How it was run: (§1)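 Fungal panel of Candida albicans, Candida parapsilosis, Aspergillus niger and Cryptococcus neoformans, tested in vitro by standard NCCLS broth microdilution. The yeast susceptibility reference cited is M27-A.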

Klebsiella pneumoniae = test: Antibacterial activity against Klebsiella pneumoniae by broth microdilution method
How it was run: (§2)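 In vitro broth microdilution following the NCCLS standard for bacteria (M7-A5). The test panel was Bacillus subtilis, Staphylococcus aureus, Klebsiella pneumoniae and Pseudomonas aeruginosa.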

Bacillus subtilis = test: Antibacterial activity against Bacillus subtilis by broth microdilution method; how it was run: as §2
Aspergillus niger = test: Antifungal activity against Aspergillus niger by broth microdilution method; how it was run: as §1
Staphylococcus aureus = test: Antibacterial activity against Staphylococcus aureus by broth microdilution method; how it was run: as §2
Candida parapsilosis = test: Antifungal activity against Candida parapsilosis by broth microdilution method; details: Lodderomyces parapsilosis; how it was run: as §1
Candida albicans = test: Antifungal activity against Candida albicans by broth microdilution method; how it was run: as §1
Pseudomonas aeruginosa = test: Antibacterial activity against Pseudomonas aeruginosa by broth microdilution method; how it was run: as §2

Row | Compound | MIC90 (Cryptococcus neoformans) [µg/mL] | MIC90 (Klebsiella pneumoniae) [µg/mL] | MIC90 (Bacillus subtilis) [µg/mL] | MIC90 (Aspergillus niger) [µg/mL] | MIC90 (Staphylococcus aureus) [µg/mL] | MIC90 (Candida parapsilosis) [µg/mL] | MIC90 (Candida albicans) [µg/mL] | MIC90 (Pseudomonas aeruginosa) [µg/mL]
1 | CON=C1C2C(c3ccc(C(C)C)cc3)NC(c3ccc(C(C)C)cc3)C1C(c1ccc(C(C)C)cc1)NC2c1ccc(C(C)C)cc1 (centres undefined) | > 128 | 128 (≈ 199 µM) | > 128 | 128 (≈ 199 µM) | 128 (≈ 199 µM) | 8 (≈ 12.5 µM) | 128 (≈ 199 µM) | 16 (≈ 24.9 µM)
2 | CCOc1ccc(C2NC(c3ccc(OCC)cc3)C3C(=NO)C2C(c2ccc(OCC)cc2)NC3c2ccc(OCC)cc2)cc1 (centres undefined) | 64 (≈ 101 µM) | 32 (≈ 50.3 µM) | > 128 | 16 (≈ 25.2 µM) | > 128 | > 128 | > 128 | 32 (≈ 50.3 µM)
3 | ON=C1C2C(c3cccc(Oc4ccccc4)c3)NC(c3cccc(Oc4ccccc4)c3)C1C(c1cccc(Oc3ccccc3)c1)NC2c1cccc(Oc2ccccc2)c1 (centres undefined) | > 128 | > 128 | > 128 | > 128 | > 128 | 128 (≈ 155 µM) | 128 (≈ 155 µM) | > 128
4 | CON=C1C2C(c3ccc(Br)cc3)NC(c3ccc(Br)cc3)C1C(c1ccc(Br)cc1)NC2c1ccc(Br)cc1 (centres undefined) | > 128 | > 128 | 64 (≈ 81.1 µM) | > 128 | > 128 | 16 (≈ 20.3 µM) | > 128 | > 128
5 | C=CCOc1ccc(C2NC(c3ccc(OCC=C)cc3)C3C(=NO)C2C(c2ccc(OCC=C)cc2)NC3c2ccc(OCC=C)cc2)cc1 (centres undefined) | > 128 | 64 (≈ 93.6 µM) | 128 (≈ 187 µM) | 64 (≈ 93.6 µM) | > 128 | 64 (≈ 93.6 µM) | > 128 | > 128
6 | Cc1ccc(C2NC(c3ccc(C)cc3)C3C(=NO)C2C(c2ccc(C)cc2)NC3c2ccc(C)cc2)cc1 (centres undefined) | > 128 | > 128 | > 128 | > 128 | > 128 | 32 (≈ 62.1 µM) | 64 (≈ 124 µM) | 32 (≈ 62.1 µM)
7 | CON=C1C2C(c3ccc(F)cc3)NC(c3ccc(F)cc3)C1C(c1ccc(F)cc1)NC2c1ccc(F)cc1 (centres undefined) | 32 (≈ 58.7 µM) | 16 (≈ 29.3 µM) | 64 (≈ 117 µM) | 2 (≈ 3.67 µM) | 8 (≈ 14.7 µM) | > 128 | 2 (≈ 3.67 µM) | 4 (≈ 7.33 µM)
8 | CCc1ccc(C2NC(c3ccc(CC)cc3)C3C(=NO)C2C(c2ccc(CC)cc2)NC3c2ccc(CC)cc2)cc1 (centres undefined) | > 128 | > 128 | > 128 | > 128 | > 128 | 64 (≈ 112 µM) | > 128 | 32 (≈ 56 µM)
9 | CC(C)c1ccc(C2NC(c3ccc(C(C)C)cc3)C3C(=NO)C2C(c2ccc(C(C)C)cc2)NC3c2ccc(C(C)C)cc2)cc1 (centres undefined) | > 128 | 128 (≈ 204 µM) | > 128 | > 128 | 128 (≈ 204 µM) | 32 (≈ 51 µM) | > 128 | 16 (≈ 25.5 µM)
10 | CCCCOc1ccc(C2NC(c3ccc(OCCCC)cc3)C3C(=NOC)C2C(c2ccc(OCCCC)cc2)NC3c2ccc(OCCCC)cc2)cc1 (centres undefined) | 32 (≈ 42 µM) | 64 (≈ 84 µM) | > 128 | 32 (≈ 42 µM) | > 128 | > 128 | > 128 | 64 (≈ 84 µM)
11 | GENTAMICIN |  | 2 | 16 |  | 4 |  |  | 16
12 | CON=C1C2C(c3ccc(OC)cc3)NC(c3ccc(OC)cc3)C1C(c1ccc(OC)cc1)NC2c1ccc(OC)cc1 (centres undefined) | 16 (≈ 26.9 µM) | > 128 | 64 (≈ 108 µM) | 16 (≈ 26.9 µM) | 32 (≈ 53.9 µM) | 128 (≈ 216 µM) | > 128 | 16 (≈ 26.9 µM)
13 | CON=C1C2C(c3ccc(Cl)cc3)NC(c3ccc(Cl)cc3)C1C(c1ccc(Cl)cc1)NC2c1ccc(Cl)cc1 (centres undefined) | > 128 | 4 (≈ 6.54 µM) | 128 (≈ 209 µM) | 16 (≈ 26.2 µM) | 32 (≈ 52.3 µM) | > 128 | 4 (≈ 6.54 µM) | 8 (≈ 13.1 µM)
14 | CON=C1C2C(c3cccc(Cl)c3)NC(c3cccc(Cl)c3)C1C(c1cccc(Cl)c1)NC2c1cccc(Cl)c1 (centres undefined) | > 128 | 64 (≈ 105 µM) | > 128 | 64 (≈ 105 µM) | > 128 | > 128 | > 128 | > 128
15 | CON=C1C2C(c3ccc(OCc4ccccc4)cc3)NC(c3ccc(OCc4ccccc4)cc3)C1C(c1ccc(OCc3ccccc3)cc1)NC2c1ccc(OCc2ccccc2)cc1 (centres undefined) | > 128 | 64 (≈ 71.3 µM) | > 128 | 64 (≈ 71.3 µM) | > 128 | > 128 | > 128 | > 128
16 | ON=C1C2C(c3ccc(OCc4ccccc4)cc3)NC(c3ccc(OCc4ccccc4)cc3)C1C(c1ccc(OCc3ccccc3)cc1)NC2c1ccc(OCc2ccccc2)cc1 (centres undefined) | > 128 | > 128 | > 128 | 128 (≈ 145 µM) | > 128 | > 128 | > 128 | > 128
17 | ON=C1C2C(c3ccccc3Cl)NC(c3ccccc3Cl)C1C(c1ccccc1Cl)NC2c1ccccc1Cl (centres undefined) | 16 (≈ 26.8 µM) | 32 (≈ 53.6 µM) | > 128 | 8 (≈ 13.4 µM) | 64 (≈ 107 µM) | > 128 | 16 (≈ 26.8 µM) | 16 (≈ 26.8 µM)
18 | COc1cccc(C2NC(c3cccc(OC)c3)C3C(=NO)C2C(c2cccc(OC)c2)NC3c2cccc(OC)c2)c1 (centres undefined) | > 128 | > 128 | > 128 | 64 (≈ 110 µM) | > 128 | > 128 | > 128 | 128 (≈ 221 µM)
19 | ON=C1C2C(c3cccc(F)c3)NC(c3cccc(F)c3)C1C(c1cccc(F)c1)NC2c1cccc(F)c1 (centres undefined) | > 128 | 64 (≈ 120 µM) | 128 (≈ 241 µM) | 64 (≈ 120 µM) | > 128 | > 128 | 32 (≈ 60.2 µM) | 64 (≈ 120 µM)
20 | ON=C1C2C(c3ccc(Cl)cc3)NC(c3ccc(Cl)cc3)C1C(c1ccc(Cl)cc1)NC2c1ccc(Cl)cc1 (centres undefined) | > 128 | 16 (≈ 26.8 µM) | > 128 | 64 (≈ 107 µM) | 64 (≈ 107 µM) | 128 (≈ 214 µM) | 8 (≈ 13.4 µM) | 32 (≈ 53.6 µM)
21 | COc1ccccc1C1NC(c2ccccc2OC)C2C(=NO)C1C(c1ccccc1OC)NC2c1ccccc1OC (centres undefined) | 32 (≈ 55.2 µM) | 64 (≈ 110 µM) | > 128 | 16 (≈ 27.6 µM) | > 128 | 32 (≈ 55.2 µM) | > 128 | 16 (≈ 27.6 µM)
22 | CON=C1C2C(c3cccc(F)c3)NC(c3cccc(F)c3)C1C(c1cccc(F)c1)NC2c1cccc(F)c1 (centres undefined) | > 128 | 64 (≈ 117 µM) | > 128 | 16 (≈ 29.3 µM) | > 128 | > 128 | 32 (≈ 58.7 µM) | 16 (≈ 29.3 µM)
23 | ON=C1C2C(c3ccc(F)cc3)NC(c3ccc(F)cc3)C1C(c1ccc(F)cc1)NC2c1ccc(F)cc1 (centres undefined) | 128 (≈ 241 µM) | 64 (≈ 120 µM) | 64 (≈ 120 µM) | 4 (≈ 7.53 µM) | 16 (≈ 30.1 µM) | > 128 | 4 (≈ 7.53 µM) | 32 (≈ 60.2 µM)
24 | OC(Cn1cncn1)(Cn1cncn1)c1ccc(F)cc1F [FLUCONAZOLE] | 2 (≈ 6.53 µM) |  |  | 4 (≈ 13.1 µM) |  | 2 (≈ 6.53 µM) | 1 (≈ 3.27 µM) | 
